The results in this text go back to ChEMBL document CHEMBL1154106, “Inhibitory effects of 5-benzylidene barbiturate derivatives on mushroom tyrosinase and their antibacterial activities” (Eur J Med Chem, 2009).

Experiment [1] relates to Staphylococcus epidermidis. Description: Antibacterial activity against Staphylococcus epidermidis at 1 mg/ml after 24 hrs by agar dilution method. The class given is functional, organism-based. In short, it runs like this: (§1)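 Agar well diffusion: overnight (16–18 h, 37 °C) cultures set to 0.5 McFarland and mixed into Mueller–Hinton agar. Compound stock 1 mg/mL in DMSO loaded into 6 mm wells, with DMSO as control and levofloxacin as reference. Plates incubated 37 °C for 24 h. Read-out is the diameter of the growth-inhibition zone around each well.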
For orientation: In agar dilution, organisms are placed on agar that contains the substance at set levels.

The target in the next experiment is T1, Tyrosinase (Agaricus bisporus, UniProt O42713).
T1 sequence (O42713 whole entry): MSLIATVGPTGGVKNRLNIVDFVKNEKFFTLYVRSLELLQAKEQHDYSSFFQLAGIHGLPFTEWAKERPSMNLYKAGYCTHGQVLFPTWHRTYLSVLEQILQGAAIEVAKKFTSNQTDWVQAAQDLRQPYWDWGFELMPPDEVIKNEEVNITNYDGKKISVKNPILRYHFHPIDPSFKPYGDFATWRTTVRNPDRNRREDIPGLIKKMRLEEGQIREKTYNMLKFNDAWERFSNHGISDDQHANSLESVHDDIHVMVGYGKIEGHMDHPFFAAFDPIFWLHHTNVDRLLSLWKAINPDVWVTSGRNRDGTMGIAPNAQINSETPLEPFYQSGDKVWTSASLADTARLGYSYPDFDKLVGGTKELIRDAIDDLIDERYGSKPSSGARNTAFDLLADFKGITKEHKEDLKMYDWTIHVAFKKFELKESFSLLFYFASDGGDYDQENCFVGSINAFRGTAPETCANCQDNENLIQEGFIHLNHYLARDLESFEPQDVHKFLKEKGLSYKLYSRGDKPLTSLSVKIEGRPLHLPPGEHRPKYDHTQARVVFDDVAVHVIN
Description: Inhibition of mushroom tyrosinase. In short, it runs like this:
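Mushroom tyrosinase diphenolase assay: 1 mL reaction with 0.5 mM L-DOPA in 50 mM sodium phosphate buffer, pH 6.8, enzyme final 0.5 mg/mL, 25 °C. Compounds dissolved in DMSO (2.0% final); DMSO-only controls run. Dopachrome formation followed at 475 nm for 1 min. IC50 interpolated from dose–response curves; means of three experiments.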

Another experiment deals with Bacillus cereus. Kind of experiment: Antibacterial activity against Bacillus cereus at 1 mg/ml after 24 hrs by agar dilution method. The class given is functional, organism-based.
Experiment [2] addresses T2, Tyrosinase (Agaricus bisporus) (UniProt O42713).
T2 sequence (whole entry): T1 sequence (O42713 whole entry)
Description: Inhibition of mushroom tyrosinase at 200 uM. In short, it runs like this: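 Single-concentration check in the mushroom tyrosinase diphenolase assay. Conditions: 0.5 mM L-DOPA, 50 mM phosphate buffer pH 6.8, enzyme 0.5 mg/mL, 25 °C, 2.0% DMSO final with DMSO controls. Activity read as dopachrome absorbance at 475 nm over 1 min.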

A further experiment has as its system Staphylococcus aureus. Description: Antibacterial activity against Staphylococcus aureus after 24 hrs by agar dilution method. The format is functional. In short, it runs like this: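 MIC by agar dilution on Mueller–Hinton agar containing twofold serial dilutions from a 1 mg/mL DMSO stock. Final levels 50, 25, 12.5, 6.25, 3.1, 1.5, 0.8, 0.4 and 0.2. Inoculum was 16–18 h cultures at 0.5 McFarland; plates incubated 37 °C for 24 h. MIC is the lowest concentration preventing visible growth; levofloxacin was the reference.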

In a further experiment the test system is Escherichia coli. Description: Antibacterial activity against Escherichia coli at 1 mg/ml after 24 hrs by agar dilution method. The format is functional, organism-based.
In another experiment the test system is Staphylococcus. Description: Antibacterial activity against Staphylococcus albus at 1 mg/ml after 24 hrs by agar dilution method. The class given is functional, organism-based.
Another experiment concerns Pseudomonas aeruginosa. Description: Antibacterial activity against Pseudomonas aeruginosa at 1 mg/ml after 24 hrs by agar dilution method. The class given is functional, organism-based. In short, it runs like this:
as §1

Values after ≈ are worked out from the molar mass of the structure shown. Active and inactive are the calls of the source. No cut-off for these calls is given here.

As to `COCCCCOc1ccc(C=C2C(=O)NC(=O)NC2=O)cc1`, the outcome (in experiment [1]; in the experiment with Bacillus cereus; in the experiment with Escherichia coli; with Staphylococcus; with Pseudomonas aeruginosa) was inactive. On Tyrosinase, the IC50 (in general, the concentration at which inhibition is half-maximal) was > 200 µM. Also, the inhibition (in general, the change of the read-out against control, counted positive when it falls) in experiment [2] was 12.2%. Moreover, the MIC (commonly the lowest concentration found to suppress growth) in the experiment on Staphylococcus aureus is > 25 µg/mL.
With `C[C@H]1COc2c(N3CCN(C)CC3)c(F)cc3c(=O)c(C(=O)O)cn1c23.C[C@H]1COc2c(N3CCN(C)CC3)c(F)cc3c(=O)c(C(=O)O)cn1c23.O` [LEVOFLOXACIN], in the experiment on Staphylococcus aureus, the minimal inhibitory concentration (MIC) was 0.4 µg/mL.
As for `COCCOCCOc1ccc(CC2C(=O)NC(=O)NC2=O)cc1`, the outcome (in experiment [1]; with Bacillus cereus; in the experiment on Escherichia coli; with Staphylococcus; with Pseudomonas aeruginosa) was inactive. In addition, on Tyrosinase, the IC50 was > 200 µM. For the same molecule, the inhibition in experiment [2] amounted to 14.3%. Also, in the experiment with Staphylococcus aureus, the MIC is > 12.5 µg/mL.
Consider `CCCCOCCOc1ccc(C=C2C(=O)NC(=O)NC2=O)cc1`, for which the outcome (in experiment [1]; in the experiment on Bacillus cereus; with Escherichia coli; in the experiment on Staphylococcus; in the experiment with Pseudomonas aeruginosa) was inactive. Further, on Tyrosinase, the IC50 is 45.4 µM. The molecule also returned an inhibition in experiment [2] of 100%. Also, in the experiment with Staphylococcus aureus, the minimal inhibitory concentration (MIC) is > 25 µg/mL.
As to `O=C1NC(=S)NC(=O)C1=Cc1ccc(O)cc1`, the outcome (in experiment [1]; with Bacillus cereus; in the experiment on Escherichia coli; in the experiment on Staphylococcus; with Pseudomonas aeruginosa) was inactive. The molecule further showed a half-maximal inhibitory concentration (IC50) against Tyrosinase of 14.5 µM. The molecule also displayed an inhibition in experiment [2] of 100%. The MIC in the experiment on Staphylococcus aureus amounted to 3.1 µg/mL (≈ 12.5 µM).
In the case of `O=C1CC(=O)NC(=S)N1` [THIOBARBITURIC], the IC50 against Tyrosinase is > 200 µM. This molecule showed an inhibition in experiment [2] of 8.21%.
Consider `COCCCCOc1ccc(C=C2C(=O)NC(=S)NC2=O)cc1`, for which the result (in experiment [1]; in the experiment with Bacillus cereus; in the experiment with Escherichia coli; in the experiment on Staphylococcus; with Pseudomonas aeruginosa) was inactive. At Tyrosinase, this molecule had an IC50 of 77.8 µM. This molecule also registered an inhibition in experiment [2] of 100%. Also, in the experiment on Staphylococcus aureus, the minimum inhibitory concentration (MIC) was > 25 µg/mL.
For `COCCCCOc1ccc(CC2C(=O)NC(=O)NC2=O)cc1`, the result (in experiment [1]; in the experiment with Bacillus cereus; with Escherichia coli; in the experiment with Staphylococcus; in the experiment with Pseudomonas aeruginosa) was inactive. Moreover, the IC50 against Tyrosinase is > 200 µM. This molecule also displayed an inhibition in experiment [2] of 1.15%. For the same molecule, in the experiment with Staphylococcus aureus, the MIC was > 12.5 µg/mL.
For `CCCCOCCOc1ccc(CC2C(=O)NC(=S)NC2=O)cc1`, the result (in experiment [1]; with Bacillus cereus; with Escherichia coli; in the experiment on Staphylococcus; with Pseudomonas aeruginosa) was inactive. The molecule further yielded an IC50 at Tyrosinase of 179 µM. This molecule gave an inhibition in experiment [2] of 78.7%. Further, inhibition of growth with Staphylococcus aureus (MIC) required 6.25 µg/mL (≈ 17.8 µM).
The molecule `O=Cc1ccc(O)cc1` [4-HYDROXYBENZALDEHYDE] returned an IC50 against Tyrosinase of 1220 µM. The same molecule came in with an inhibition in experiment [2] of 16.4%.
`COCCOc1ccc(C=C2C(=O)NC(=S)NC2=O)cc1`: the outcome (in experiment [1]; in the experiment on Bacillus cereus; in the experiment with Escherichia coli; in the experiment with Staphylococcus; in the experiment with Pseudomonas aeruginosa) was inactive. On Tyrosinase, this molecule yielded an IC50 of 28.4 µM. This molecule also gave an inhibition in experiment [2] of 100%. The MIC against Staphylococcus aureus is > 12.5 µg/mL.
As for `COCCOc1ccc(C=C2C(=O)NC(=O)NC2=O)cc1`, the outcome (in experiment [1]; in the experiment on Bacillus cereus; with Escherichia coli; in the experiment with Staphylococcus; in the experiment on Pseudomonas aeruginosa) was inactive. On Tyrosinase, this molecule showed an IC50 of 75.4 µM. This molecule returned an inhibition in experiment [2] of 100%. In addition, the minimum inhibitory concentration (MIC) in the experiment on Staphylococcus aureus is > 25 µg/mL.
With `COCCOCCOc1ccc(C=C2C(=O)NC(=O)NC2=O)cc1`, the outcome (in experiment [1]; in the experiment with Bacillus cereus; in the experiment on Escherichia coli; in the experiment on Staphylococcus; in the experiment on Pseudomonas aeruginosa) was inactive. The molecule further displayed an IC50 against Tyrosinase of 137 µM. The molecule further had an inhibition in experiment [2] of 88.7%. Further, the MIC in the experiment with Staphylococcus aureus was > 25 µg/mL.
On to `O=C1NC(=S)NC(=O)C1Cc1ccc(O)cc1`, for which the result (in experiment [1]; with Bacillus cereus; with Escherichia coli; in the experiment on Staphylococcus; with Pseudomonas aeruginosa) was inactive. At Tyrosinase, this molecule gave an IC50 of 70 µM. This molecule also gave an inhibition in experiment [2] of 100%. The minimal inhibitory concentration (MIC) against Staphylococcus aureus is > 25 µg/mL.
As to `COCCOCCOc1ccc(CC2C(=O)NC(=S)NC2=O)cc1`, the outcome (in experiment [1]; in the experiment on Bacillus cereus; in the experiment on Escherichia coli; in the experiment with Staphylococcus; in the experiment on Pseudomonas aeruginosa) was inactive. Further, the IC50 against Tyrosinase is 132 µM. The molecule also had an inhibition in experiment [2] of 97.5%. Also, the MIC with Staphylococcus aureus was > 12.5 µg/mL.
On to `O=C1NC(=O)C(Cc2ccc(OCCO)cc2)C(=O)N1`, for which the result (in experiment [1]; with Bacillus cereus; in the experiment with Escherichia coli; in the experiment on Staphylococcus; with Pseudomonas aeruginosa) was inactive. In addition, the IC50 at Tyrosinase was > 200 µM. The molecule further returned an inhibition in experiment [2] of 5.27%. The MIC in the experiment on Staphylococcus aureus was > 12.5 µg/mL.
Turning to `O=C1NC(=S)NC(=O)C1Cc1ccc(OCCO)cc1`, the outcome (in experiment [1]; in the experiment with Bacillus cereus; in the experiment with Escherichia coli; in the experiment on Staphylococcus; in the experiment with Pseudomonas aeruginosa) was inactive. The molecule also returned an IC50 against Tyrosinase of 156 µM. The inhibition in experiment [2] worked out at 95.9%. For the same molecule, the MIC against Staphylococcus aureus was > 25 µg/mL.
`O=C1NC(=O)C(Cc2ccc(O)cc2)C(=O)N1`: the outcome (in experiment [1]; in the experiment on Bacillus cereus; in the experiment with Escherichia coli; in the experiment with Staphylococcus; in the experiment on Pseudomonas aeruginosa) was inactive. In addition, the IC50 against Tyrosinase was > 200 µM. The same molecule yielded an inhibition in experiment [2] of 47.5%. Also, in the experiment with Staphylococcus aureus, the MIC is > 12.5 µg/mL.
In the case of `O=C1NC(=O)C(=Cc2ccc(OCCO)cc2)C(=O)N1`, the outcome (in experiment [1]; with Bacillus cereus; in the experiment on Escherichia coli; with Staphylococcus; with Pseudomonas aeruginosa) was inactive. Moreover, the IC50 against Tyrosinase was > 200 µM. Also, in experiment [2], the inhibition turned out to be 22.4%. Moreover, the minimal inhibitory concentration (MIC) in the experiment on Staphylococcus aureus was > 25 µg/mL.
Take `O=C1NC(=S)NC(=O)C1=Cc1ccc(OCCO)cc1`: the result (in experiment [1]; in the experiment with Bacillus cereus; with Escherichia coli; in the experiment with Staphylococcus; in the experiment with Pseudomonas aeruginosa) was inactive. Besides, the half-inhibitory concentration (IC50) at Tyrosinase is > 200 µM. This molecule also showed an inhibition in experiment [2] of 16.5%. Moreover, in the experiment with Staphylococcus aureus, the MIC was > 25 µg/mL.
For `COCCOc1ccc(CC2C(=O)NC(=O)NC2=O)cc1`, the outcome (in experiment [1]; with Bacillus cereus; with Escherichia coli; with Staphylococcus; in the experiment with Pseudomonas aeruginosa) was inactive. Besides, on Tyrosinase, the IC50 was > 200 µM. Also, the inhibition in experiment [2] worked out at 23.1%. Also, the MIC against Staphylococcus aureus is > 12.5 µg/mL.
Regarding `COc1ccc(/C=C/C(=O)O)cc1`, the inhibition in experiment [2] was 46.6%.
With `O=C1CC(=O)NC(=O)N1` [BARBITURIC ACID], the IC50 at Tyrosinase is > 200 µM. The molecule also returned an inhibition in experiment [2] of 5.95%.
